# Reference: publication PMC6660416 (Cell, 2019)
# How the values were obtained:
# 5-HT2A-RLuc = test: BRET association assay, 5-HT2A-RLuc and mVenus-nanobody; format: cell-based; settings: 5-HT at 1μM or above
# MRGPRX2 = test: Transcription factor reporter primary screen; format: cell-based; settings: MRGPRX2 activated by (+)-morphine, 4 hrs post-ligand addition
# R7 tTA = test: tTA reporter assay; format: cell-based; settings: increasing concentrations of DOX
# Method in brief: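 Six hours after transfection, cells were washed and dissociated with versene. They were resuspended in DMEM + 1% dialyzed FBS and plated on poly-L-lysine 384-well plates at 10,000 cells/well. Doxycycline HCl, prepared in plating media at 2x, was added for 20–22 hr overnight. Media was then removed and 1:20-diluted Bright-Glo luciferase reagent was added for luminescence read-out.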
# 5-HT2A-Gαq = 5-HT2A-Gαq (Homo sapiens, UniProt P28223+P50148); test: Saturation radioligand binding assay with [3H]LSD
smiles,measurement,setting,value
"NCCc1c[nH]c2ccc(O)cc12 [5-HT, serotonin]",effect of agonist on VGS-Nb2 association to 5-HT2A,5-HT2A-RLuc,no effect
CN1CC[C@@]23c4c5ccc(O)c4O[C@@H]2[C@H](O)C=C[C@@H]3[C@@H]1C5 [(+)-morphine],SRE minimal promoter luciferase response,MRGPRX2,5 fold
same,SRF minimal promoter luciferase response,MRGPRX2,5 fold
"C[C@H]1c2cccc(O)c2C(=O)C2=C(O)[C@]3(O)C(=O)C(C(N)=O)=C(O)[C@@H](N(C)C)[C@@H]3[C@@H](O)[C@@H]21 [DOX, doxycycline]",sensitivity of R7 consensus tTA to doxycycline in TETO7-Rluc reporter,R7 tTA,completely resistant
"[3H]CN1C[C@H](C(=O)N(CC)CC)C=C2c3cccc4[nH]cc(c34)C[C@H]21 [[^3H]LSD, [N-Methyl-^3H]-Lysergic Acid Diethylamide]",BMax,5-HT2A-Gαq; 5HT2A-Gaq membrane + 5uM VGS-Nb2,1993 fmol/mg
same,BMax,"5-HT2A-Gαq; 5HT2A-Gaq membrane, vehicle",1333 fmol/mg
